Assay results published in ChEMBL document CHEMBL1144771, “Synthesis of 1-substituted 3-pyridinylmethylidenylindolin-2-ones and 1-substituted 3-quinolinylmethylidenylindolin-2-ones as the enhancers of ATRA-induced differentiation in HL-60 cells” (Bioorg Med Chem, 2008).
Active and inactive are the calls of the source. No cut-off for these calls is given here.

Tests used:
HL-60 [1] = assay: Cytotoxicity against human HL60 cells at 1.0 uM after 72 hrs by MTT assay relative to control; format: functional
In short: (§1)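 Log-phase HL-60 cells at 4×10^4 cells/mL in RPMI-1640 with 10% FBS, 37 °C, 5% CO2. Treated 72 h with compound, with or without 5 nM ATRA. Cells washed in cold PBS, given MTT (5 mg/mL solution) in HBSS for 2 h at 37 °C in the dark. Formazan dissolved in DMSO, absorbance read at 570 nm. Viability given as % of vehicle control; means ± SD, four independent experiments.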

HL-60 [2] = assay: Cytotoxicity against human HL60 cells at 2.5 uM after 72 hrs by MTT assay relative to control; format: functional; in short: as §1
HL-60 [3] = assay: Induction of cell differentiation in human HL60 cells at 1.0 uM after 72 hrs by NBT reduction assay; format: functional
HL-60 [4] = assay: Induction of cell differentiation in human HL60 cells at 2.5 uM after 72 hrs by NBT reduction assay; format: functional
HL-60 [5] = assay: Induction of cell differentiation in human HL60 cells at 5.0 uM after 72 hrs by NBT reduction assay; format: functional
HL-60 [6] = assay: Cytotoxicity against human HL60 cells at 5.0 uM after 72 hrs by MTT assay relative to control; format: functional; in short: as §1
HL-60 [7] = assay: Cytotoxicity against human HL60 cells after 72 hrs by MTT assay; format: functional, cell-based; in short: as §1
HL-60 [8] = assay: Cytotoxicity against human HL60 cells at 0.5 uM after 72 hrs by MTT assay relative to control; format: functional; in short: as §1
HL-60 [9] = assay: Induction of cell differentiation in human HL60 cells at 2.0 uM after 72 hrs by NBT reduction assay relative to control; format: functional
HL-60 [10] = assay: Cytotoxicity against human HL60 cells at 2 uM after 72 hrs by MTT assay relative to control; format: functional; in short: as §1
HL-60 [11] = assay: Induction of cell differentiation in human HL60 cells at 0.5 uM after 72 hrs by NBT reduction assay; format: functional
HL-60 [12] = assay: Cell cycle arrest in human HL60 cells assessed as increase in G0/G1 phase accumulation at 2 uM after 72 hrs by flow cytometry; format: functional
In short: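 HL-60 cells at 4×10^4 cells/mL, 72 h with vehicle, ATRA (5 nM or 1 µM), 2 µM compound alone, or 2 µM compound plus 5 nM ATRA. Cells fixed in 70% ice-cold ethanol at -20 °C overnight. Stained 30 min at 37 °C in the dark with 1% Triton X-100, 0.1 mg/mL RNase and 4 µg/mL propidium iodide. G0/G1 fraction by flow cytometry; means ± SD, four experiments.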

[13] = Cytotoxicity against human leukocytes after 48 hrs by MTT assay; format: cell-based; conditions: Leukocyte
In short: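 Human normal leukocytes in RPMI-1640 with 10% FBS. Treated with vehicle, compound alone, or compound plus 5 nM ATRA; 48 h per the legend (72 h per methods). Viability by MTT with formazan absorbance at 570 nm; 50% growth-inhibition concentration reported. Means ± SD, four experiments.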

HL-60 [14] = assay: Effect on morphology in human HL60 cells assessed as spindle-shape at 2 uM after 72 hrs; format: functional, cell-based
In short: (§2)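 HL-60 cells (4×10^4) treated 72 h with vehicle, 2 µM compound alone, 2 µM compound plus 5 nM ATRA, 5 nM ATRA, or 1 µM ATRA. Unstained cells examined for spindle shape at 200× magnification. Liu's-stained cells examined by optical microscopy for horseshoe-shaped nuclei.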

HL-60 [15] = assay: Effect on morphology in human HL60 cells assessed as population of horseshoe-shape nuclei at 2 uM after 72 hrs; format: functional, cell-based; in short: as §2
HL-60 [16] = assay: Cytotoxicity against human HL60 cells at 0.5 uM after 72 hrs by MTT assay; format: functional; in short: as §1
HL-60 [17] = assay: Cytotoxicity against human HL60 cells at 5.0 uM after 72 hrs by MTT assay; format: functional, cell-based; in short: as §1
HL-60 [18] = assay: Induction of cell differentiation in human HL60 cells at 2.5 uM after 72 hrs by NBT reduction assay relative to control; format: functional
HL-60 [19] = assay: Cytotoxicity against human HL60 cells at 1.0 uM after 72 hrs by MTT assay; format: functional; in short: as §1
HL-60 [20] = assay: Cytotoxicity against human HL60 cells at 2.5 uM after 72 hrs by MTT assay; format: functional; in short: as §1
HL-60 [21] = assay: Cytotoxicity against human HL60 cells at 2 uM after 72 hrs by MTT assay; format: functional, cell-based; in short: as §1
HL-60 [22] = assay: Induction of cell differentiation in human HL60 cells at 2.0 uM after 72 hrs by NBT reduction assay; format: functional, cell-based
HL-60 [23] = assay: Induction of cell differentiation in human HL60 cells at 5.0 uM after 72 hrs by NBT reduction assay relative to control; format: functional
HL-60 [24] = assay: Induction of cell differentiation in human HL60 cells at 10.0 uM after 72 hrs by NBT reduction assay; format: functional
HL-60 [25] = assay: Cytotoxicity against human HL60 cells at 10.0 uM after 72 hrs by MTT assay relative to control; format: functional; in short: as §1
HL-60 [26] = assay: Induction of cell differentiation in human HL60 cells at 0.1 uM after 72 hrs by NBT reduction assay; format: functional
HL-60 [27] = assay: Cytotoxicity against human HL60 cells at 0.1 uM after 72 hrs by MTT assay relative to control; format: functional; in short: as §1
HL-60 [28] = assay: Cytotoxicity against human HL60 cells at 1.0 uM after 72 hrs by MTT assay relative to ATRA; format: functional; conditions: in the assay text read “relative to control” for “relative to ATRA”; in short: as §1

O=C1/C(=C\c2cccnc2)c2ccccc2N1Cc1ccccc1
Activity (HL-60 [1]): 93.2% | Activity (HL-60 [2]): 75.9% | Activity (HL-60 [3]): 0.7% | Activity (HL-60 [4]): 0.8% | Activity (HL-60 [5]): 2.7% | Activity (HL-60 [6]): 25.4% | IC50 (HL-60 [7]; Homo sapiens, HL-60, 72 h): 3.8 µM

CC(c1ccccc1)N1C(=O)/C(=C\c2cnc3ccccc3c2)c2ccccc21 (stereo in doubt; 25) [listing 1 of 2 here]
Activity (HL-60 [8]): 89.5% | Activity (HL-60 [1]): 70.9% | Activity (HL-60 [9]): 33.9% | Activity (HL-60 [10]): 24.7% | Activity (HL-60 [11]): 0.8% | Activity (HL-60 [12]): 49.8% | IC50 [13]: 14 µM | Activity (HL-60 [3]): 0.3% | IC50 (HL-60 [7]; hl-60): 1.4 µM

CC(c1ccccc1)N1C(=O)/C(=C\c2cnc3ccccc3c2)c2ccccc21 (stereo in doubt; 25) [listing 2 of 2 here]
Activity (HL-60 [14]): Active | Activity (HL-60 [15]): Active

O=C1/C(=C\c2ccc3ccccc3n2)c2ccccc2N1Cc1ccccc1
Activity (HL-60 [1]): 82.7% | Activity (HL-60 [2]): 55.7% | Activity (HL-60 [3]): 2% | Activity (HL-60 [4]): 2% | Activity (HL-60 [5]): 4.4% | Activity (HL-60 [6]): 12.2% | IC50 (HL-60 [7]; Homo sapiens, HL-60, 72 h): 2.8 µM

CC(c1ccccc1)N1C(=O)/C(=C\c2cnc3ccccc3c2)c2ccccc21 (stereo in doubt; 25Z)
Activity (HL-60 [1]): 82.3% | Activity (HL-60 [9]): 40.8% | Activity (HL-60 [10]): 20.3% | Activity (HL-60 [11]): 1.3% | Activity (HL-60 [16]): 116.1% | Activity (HL-60 [3]): 3.8% | IC50 (HL-60 [7]; Homo sapiens, HL-60, 72 h): 1.5 µM

CC(c1ccccc1)N1C(=O)/C(=C\c2ccnc3ccccc23)c2ccccc21 (centres undefined)
Activity (HL-60 [1]): 72.6% | Activity (HL-60 [2]): 31% | Activity (HL-60 [17]): Toxic | Activity (HL-60 [3]): 1.2% | Activity (HL-60 [5]): Toxic | Activity (HL-60 [18]): 20.8%

O=C1/C(=C\c2ccccn2)c2ccccc2N1Cc1ccccc1
Activity (HL-60 [3]): 0.7% | Activity (HL-60 [4]): 0.7% | Activity (HL-60 [5]): 3.4% | Activity (HL-60 [19]): 116.6% | Activity (HL-60 [20]): 98.5% | Activity (HL-60 [6]): 24.7% | IC50 (HL-60 [7]; Homo sapiens, HL-60, 72 h): 3.6 µM

CC(c1ccccc1)N1C(=O)/C(=C\c2ccncc2)c2ccccc21 (centres undefined)
Activity (HL-60 [21]): Toxic | Activity (HL-60 [8]): 66.7% | Activity (HL-60 [1]): 49.2% | Activity (HL-60 [11]): 1% | Activity (HL-60 [3]): 0.8% | Activity (HL-60 [22]): Toxic

O=C1/C(=C\c2ccncc2)c2ccccc2N1Cc1cccc2ccccc12
Activity (HL-60 [11]): 0.8% | Activity (HL-60 [16]): 103.6% | Activity (HL-60 [3]): 0.5% | Activity (HL-60 [4]): Toxic | Activity (HL-60 [19]): 90.8% | Activity (HL-60 [20]): Toxic

CC(c1ccccc1)N1C(=O)/C(=C\c2ccc3ccccc3n2)c2ccccc21 (centres undefined)
Activity (HL-60 [23]): 15% | Activity (HL-60 [2]): 81.3% | Activity (HL-60 [3]): 0.8% | Activity (HL-60 [4]): 1% | Activity (HL-60 [19]): 103.2% | Activity (HL-60 [6]): 18.5% | IC50 (HL-60 [7]; Homo sapiens, HL-60, 72 h): 3.4 µM

O=C1/C(=C\c2cnc3ccccc3c2)c2ccccc2N1Cc1ccccc1
Activity (HL-60 [23]): 23.6% | Activity (HL-60 [2]): 70.6% | Activity (HL-60 [3]): 0.7% | Activity (HL-60 [4]): 0.8% | Activity (HL-60 [19]): 117.4% | Activity (HL-60 [6]): 10.9% | IC50 (HL-60 [7]; Homo sapiens, HL-60, 72 h): 3.2 µM

CC(c1ccccc1)N1C(=O)/C(=C\c2cccnc2)c2ccccc21 (centres undefined)
Activity (HL-60 [1]): 88% | Activity (HL-60 [2]): 87% | Activity (HL-60 [3]): 0.8% | Activity (HL-60 [4]): 2.5% | Activity (HL-60 [6]): 19.6% | IC50 (HL-60 [7]; Homo sapiens, HL-60, 72 h): 3.3 µM | Activity (HL-60 [18]): 2.5%

CC(c1ccccc1)N1C(=O)/C(=C\c2ccccn2)c2ccccc21 (centres undefined)
Activity (HL-60 [1]): 90% | Activity (HL-60 [2]): 87.1% | Activity (HL-60 [3]): 0.7% | Activity (HL-60 [4]): 0.7% | Activity (HL-60 [5]): 2% | Activity (HL-60 [6]): 55.7% | IC50 (HL-60 [7]; Homo sapiens, HL-60, 72 h): 5.9 µM

O=C1/C(=C\c2ccnc3ccccc23)c2ccccc2N1Cc1ccccc1
Activity (HL-60 [1]): 85.2% | Activity (HL-60 [3]): 0.8% | Activity (HL-60 [5]): 2.1% | Activity (HL-60 [24]): 4.7% | Activity (HL-60 [6]): 73.8% | Activity (HL-60 [25]): 51.2% | IC50 (HL-60 [7]; Homo sapiens, HL-60, 72 h): 10.6 µM

CC(c1ccccc1)N1C(=O)/C(=C/c2cnc3ccccc3c2)c2ccccc21 (centres undefined)
Activity (HL-60 [1]): 82.9% | Activity (HL-60 [9]): 37.7% | Activity (HL-60 [10]): 25.5% | Activity (HL-60 [11]): 0.8% | Activity (HL-60 [16]): 109.9% | Activity (HL-60 [3]): 4.3% | IC50 (HL-60 [7]; Homo sapiens, HL-60, 72 h): 1.4 µM

O=C1/C(=C\c2ccncc2)c2ccccc2N1Cc1ccc2ccccc2c1
Activity (HL-60 [8]): 59.6% | Activity (HL-60 [26]): 0.8% | Activity (HL-60 [27]): 78.2% | Activity (HL-60 [11]): 0.7% | Activity (HL-60 [3]): Toxic | Activity (HL-60 [19]): Toxic

O=C1/C(=C\c2cc[n+]([O-])cc2)c2ccccc2N1Cc1ccccc1
Activity (HL-60 [23]): 11.5% | Activity (HL-60 [28]): 90% | Activity (HL-60 [2]): 43.4% | Activity (HL-60 [3]): 1.6% | Activity (HL-60 [4]): 3.2% | Activity (HL-60 [6]): 22% | IC50 (HL-60 [7]; Homo sapiens, HL-60, 72 h): 2.9 µM

O=C1/C(=C\c2ccncc2)c2ccccc2N1Cc1ccccc1
Activity (HL-60 [1]): 85.6% | Activity (HL-60 [2]): 24.4% | Activity (HL-60 [11]): 0.3% | Activity (HL-60 [16]): 101% | Activity (HL-60 [3]): 1.2% | IC50 (HL-60 [7]; Homo sapiens, HL-60, 72 h): 1.9 µM | Activity (HL-60 [18]): 7%
